From ChEMBL document CHEMBL3351381, “Synthesis, structure-activity relationship studies, and antibacterial evaluation of 4-chromanones and chalcones, as well as olympicin A and derivatives” (J Med Chem, 2014)
≈ marks a conversion by molar mass, not a printed value. Calls of active or inactive are those of the source. No cut-off for these calls is given here.

Assays:
[1] = test system: Escherichia coli; assay: Antimicrobial activity against tolC-deficient Escherichia coli by microbroth dilution method; type: functional
[2] = test system: Enterococcus faecalis; assay: Antimicrobial activity against Enterococcus faecalis ATCC 33186 by microbroth dilution method; type: functional
[3] = test system: Mycobacterium tuberculosis; assay: Antimicrobial activity against Mycobacterium tuberculosis H37Rv by microbroth dilution method; type: functional
[4] = test system: Klebsiella pneumoniae; assay: Antimicrobial activity against Klebsiella pneumoniae ATCC 33495 at >200 ug/ml by microbroth dilution method; type: functional
[5] = test system: Pseudomonas aeruginosa; assay: Antimicrobial activity against Pseudomonas aeruginosa PAO1 at >200 ug/ml by microbroth dilution method; type: functional
[6] = test system: Escherichia coli; assay: Antimicrobial activity against Escherichia coli K-12 by microbroth dilution method; type: functional
[7] = test system: Staphylococcus aureus; assay: Antimicrobial activity against methicillin-sensitive Staphylococcus aureus ATCC 29213 by microbroth dilution method; type: functional
[8] = test system: Staphylococcus aureus; assay: Antimicrobial activity against methicillin-resistant Staphylococcus aureus NRS 70 by microbroth dilution method; type: functional
[9] = Selectivity index, ratio of CC50 for african green monkey Vero cells to IC50 for methicillin-resistant Staphylococcus aureus NRS 70; type: functional
How it was run: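 Vero kidney epithelial cells were grown in DMEM/10% FBS, trypsinized, seeded at about 10% confluence and left overnight to adhere. They were then exposed to 2-fold serial compound dilutions in DMEM/FBS, and viability was read by MTT after overnight solubilization. SI = cytotoxic IC50 divided by MIC against MRSA.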

[10] = test system: Vero; assay: Cytotoxicity against african green monkey Vero cells assessed as reduction in cell viability by MTT assay; type: cell-based; details: Chlorocebus sabaeus
How it was run: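 Vero kidney epithelial cells (ATCC CCL-81) in DMEM/10% FBS, trypsinized, seeded near 10% confluence, left overnight to adhere; medium swapped for DMEM/FBS with 2-fold serial compound dilutions.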

[11] = Solubility of the compound in DMEM/FBS medium; type: physicochemical
How it was run: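 Solubility limit estimated from 2-fold serial dilutions in DMEM with 5% FBS kept overnight at 37 °C; highest concentration with no visible precipitate taken.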

[12] = test system: Staphylococcus aureus; assay: Disruption of membrane potential in Staphylococcus aureus Newman assessed as […] at 4 times MIC using DiOC2(3) probe by fluorescence assay; type: functional
How it was run: (§1)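 S. aureus Newman grown to OD600nm ≈ 0.3 in Mueller–Hinton II, stained with DiOC2(3) and run on flow cytometry; red/green fluorescence ratio gives membrane potential. CCCP positive control, vancomycin negative control.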

[13] = test system: Staphylococcus aureus; assay: Disruption of membrane potential in Staphylococcus aureus Newman assessed as […] using DiOC2(3) probe by fluorescence assay; type: functional; how it was run: as §1
[14] = Inhibition of purified recombinant Escherichia coli topoisomerase 1 assessed as relaxation of supercoiled plasmid DNA after 30 mins by electrophoretic analysis
[15] = Inhibition of Escherichia coli topoisomerase 4 assessed as inhibition of decatenation of catenated kinetoplast DNA after 30 mins by electrophoretic analysis
[16] = target: DNA gyrase (Escherichia coli, UniProt P0AES4+P0AES6); assay: Inhibition of Escherichia coli DNA gyrase assessed as supercoiled plasmid DNA formation after 30 mins by electrophoretic analysis; type: protein-complex assay

Row | SMILES | MIC [1] [µg/mL] | MIC [2] [µg/mL] | MIC [3] [µg/mL] | MIC [4] [µg/mL] | MIC [5] [µg/mL] | MIC [6] [µg/mL] | MIC [7] [µg/mL] | MIC [8] [µg/mL] | Selectivity Index [9] | IC50 [10] [µg/mL] | solubility [11] [µg/mL] | Activity [12] | Activity [13] | IC50 [14] [µM] | IC50 [15] [µM] | IC50 [16] [µM]
1 | CCCCCCC1CC(=O)c2c(OCOC)cc(OCOC)cc2O1 (configuration not stated) | 6.25 (≈ 17.7 µM) | > 200 | 50 (≈ 142 µM) | > 200 | > 200 | > 200 | > 200 | > 200 |  |  |  |  |  |  |  | 
2 | CCCCCCCCCC1C/C(=N\OCc2ccccc2)c2c(O)cc(O)cc2O1 (configuration not stated) | > 200 | 50 (≈ 121 µM) | > 200 | > 200 | > 200 | > 200 | > 200 | > 200 |  |  |  |  |  |  |  | 
3 | CCCC1CC(=O)c2c(O)cc(O)cc2O1 (configuration not stated) | 50 (≈ 225 µM) | 200 (≈ 900 µM) | 200 (≈ 900 µM) | > 200 | > 200 | > 200 | 100 (≈ 450 µM) | 100 (≈ 450 µM) |  |  |  |  |  |  |  | 
4 | CC(C)=CCCC(C)CC1CC(=O)c2c(O)cccc2O1 (configuration not stated) | > 200 | > 200 | > 200 | > 200 | > 200 | > 200 | > 200 | > 200 |  |  |  |  |  |  |  | 
5 | CC(C)=CCCC(C)CC1CC(=O)c2cc(O)ccc2O1 (configuration not stated) | 3.13 (≈ 10.9 µM) | 6.25 (≈ 21.7 µM) | 200 (≈ 694 µM) | > 200 | > 200 | > 200 | 6.25 (≈ 21.7 µM) | 12.5 (≈ 43.3 µM) |  |  |  |  |  |  |  | 
6 | CC(C)=CCCC(C)CC1CC(=O)c2ccc(O)cc2O1 (configuration not stated) | 1.56 (≈ 5.41 µM) | 12.5 (≈ 43.3 µM) | 200 (≈ 694 µM) | > 200 | > 200 | > 200 | 6.25 (≈ 21.7 µM) | 3.13 (≈ 10.9 µM) | 9.2 | 28.8 (≈ 99.9 µM) | > 200 |  |  |  |  | 
7 | CCCCCCCCCC1CC(=O)c2c(O)cc(O)cc2O1 (configuration not stated) | 12.5 (≈ 40.8 µM) | 100 (≈ 326 µM) | 100 (≈ 326 µM) | > 200 | > 200 | > 200 | 100 (≈ 326 µM) | 3.13 (≈ 10.2 µM) | 2.8 | 8.6 (≈ 28.1 µM) | > 200 |  |  |  |  | 
8 | CCCCCCCCCC1C/C(=N\OC)c2c(O)cc(O)cc2O1 (configuration not stated) | > 200 | > 200 | 200 (≈ 596 µM) | > 200 | > 200 | > 200 | 100 (≈ 298 µM) | 25 (≈ 74.5 µM) |  |  |  |  |  |  |  | 
9 | CC1(C)C2CC=C(C3CC(=O)c4ccc(O)cc4O3)C1C2 (configuration not stated) | 6.25 (≈ 22 µM) | > 200 | > 200 | > 200 | > 200 | > 200 | 200 (≈ 703 µM) | 200 (≈ 703 µM) |  |  |  |  |  |  |  | 
10 | CC(C)=CCCC(C)CC1CC(=O)c2c(O)cc(O)cc2O1 (configuration not stated) | 1.56 (≈ 5.13 µM) | 6.25 (≈ 20.5 µM) | 200 (≈ 657 µM) | > 200 | > 200 | > 200 |  | 3.13 (≈ 10.3 µM) | 8.6 | 27 (≈ 88.7 µM) | > 200 | Active | Dose-dependent effect |  |  | 
11 | CCCCCCOc1ccccc1C1CC(=O)c2ccc(O)cc2O1 (configuration not stated) | 1.56 (≈ 4.58 µM) | 50 (≈ 147 µM) | > 200 | > 200 | > 200 | > 200 | 1.56 (≈ 4.58 µM) | 1.56 (≈ 4.58 µM) | 15.7 | 24.5 (≈ 72 µM) | > 200 |  |  | > 500 | > 1000 | > 1000
12 | CCCCCCCC1CC(=O)c2c(OCOC)cc(OCOC)cc2O1 (configuration not stated) | 12.5 (≈ 34.1 µM) | > 200 | 50 (≈ 136 µM) | > 200 | > 200 | > 200 | > 200 | > 200 |  |  |  |  |  |  |  | 
13 | O=C1CC(c2ccc(N3CCCCC3)cc2)Oc2cc(O)ccc21 (configuration not stated) | 12.5 (≈ 38.7 µM) | 200 (≈ 618 µM) | > 200 | > 200 | > 200 | > 200 | > 200 | > 200 |  |  |  |  |  |  |  | 
14 | C=CCOc1ccccc1C1CC(=O)c2ccc(O)cc2O1 (configuration not stated) | 12.5 (≈ 42.2 µM) | 50 (≈ 169 µM) | 100 (≈ 337 µM) | > 200 | > 200 | > 200 | 25 (≈ 84.4 µM) | 25 (≈ 84.4 µM) |  |  |  |  |  |  |  | 
15 | CSc1ccc2c(c1)N(CCC1CCCCN1C)c1ccccc1S2 (configuration not stated) [THIORIDAZINE] |  |  |  |  |  |  |  |  |  | 5.3 (≈ 14.3 µM) |  |  |  |  |  | 
16 | C=CCOc1ccccc1/C=C/C(=O)c1ccc(O)cc1 | 6.25 (≈ 22.3 µM) | 100 (≈ 357 µM) | 200 (≈ 713 µM) | > 200 | > 200 | > 200 | 12.5 (≈ 44.6 µM) | 6.25 (≈ 22.3 µM) |  |  |  |  |  |  |  | 
